High-throughput results from PubChem.
CRFR2-BP antag: CRF-BP/CRF-R2 complex antagonism | inhibition, % at 11.8 µM | AID 588475 | HEK293 CRF-R2/CRF-BP, CRF-induced calcium fluorescence | hit rate 0.59% among 350,000;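 active = inhibition of the ligand-induced calcium signal above about 50% at the single tested concentration, limit read from the data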
zfTRPN1 agonist: activates the zebrafish TRPN1 channel. HEK293 zebrafish TRPN1-YFP, Fluo-8 calcium fluorescence; 100% = response to 87 µM carbachol. activation, % at 3 µM. hit rate 0.18% among 220,000;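 active = activation above its plate's cutoff, the mean activation of test wells on that plate plus 3 SD, cut at about 19% in these data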
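Material: zebrafish TRPN1-YFP in HEK293 cells; Doses: single test compound dose, 3 µM nominal, 0.3% DMSO; Timing: dye loading 1 h at 37 °C, then 30 min room temperature; Technique: intracellular calcium fluorescence with Fluo-8; Benchmarks: high carbachol 87 µM, low DMSO alone.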
CRFR2-BP ag: CRF-BP/CRF-R2 complex agonism. HEK293 CRF-R2/CRF-BP, calcium dye fluorescence (FLIPR); percent of saturating CRF peptide response. activation, % at 13.2 µM. hit rate 0.46% among 350,000;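 active = activation of at least 50%, plus an integration ratio under a set limit after plate pattern correction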
TRPML3 agonist: activates the human TRPML3 channel. HEK293 TRPML3-YFP, Fluo-8 calcium fluorescence; 100% = the carbachol control signal. activation, % at 3 µM. hit rate 0.29% among 220,000;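 active = activation above its plate's cutoff, the mean activation of the plate's test wells plus 3 SD, cut at about 12% in these data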
Target sequence (Q8TDD5 whole entry, looked up): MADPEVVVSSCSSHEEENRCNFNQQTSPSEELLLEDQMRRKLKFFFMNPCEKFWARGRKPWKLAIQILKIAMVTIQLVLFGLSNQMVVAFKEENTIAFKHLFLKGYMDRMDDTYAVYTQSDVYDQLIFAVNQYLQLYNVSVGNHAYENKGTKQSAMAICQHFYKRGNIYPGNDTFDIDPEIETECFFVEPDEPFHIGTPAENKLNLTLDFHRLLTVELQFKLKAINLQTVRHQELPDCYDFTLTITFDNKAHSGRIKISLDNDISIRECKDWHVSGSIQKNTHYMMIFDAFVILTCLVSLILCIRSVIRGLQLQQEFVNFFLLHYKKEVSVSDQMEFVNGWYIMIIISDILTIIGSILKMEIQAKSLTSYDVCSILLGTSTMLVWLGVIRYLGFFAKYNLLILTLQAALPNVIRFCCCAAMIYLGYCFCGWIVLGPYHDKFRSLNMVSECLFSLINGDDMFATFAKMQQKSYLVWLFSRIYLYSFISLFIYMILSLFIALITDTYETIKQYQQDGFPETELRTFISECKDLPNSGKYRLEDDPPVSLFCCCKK
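system = HEK293 cells stably carrying human TRPML3-YFP | doses = one concentration, 3 µM nominal, 0.3% DMSO | timing = dye loading 1 h 37 °C then 30 min ambient, 125 s read | detection = Fluo-8 calcium dye fluorescence, ex 470-495, em 515-575 nm | benchmarks = high control carbachol 87 µM, low control DMSO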
TRPN1 ag 2: zebrafish TRPN1 agonism as TRPML3 agonist counter-screen; AID 1525; shares compounds with TRPML3 agonist; activation, % at 3 µM; hit rate 10% among 310; HEK293 zebrafish TRPN1-YFP, Fluo-8 calcium fluorescence; scaled: carbachol wells 100%, DMSO wells 0%;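 active = mean activation over replicates above a set limit taken from the earlier TRPN1 channel primary screen, cut at about 19% in these data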
TRPML3 ag conf: confirmation of human TRPML3 channel agonists; shares compounds with TRPML3 agonist; HEK293 TRPML3-YFP, Fluo-8 calcium fluorescence; 100% set by carbachol, 0% by DMSO; activation, % at 3 µM; hit rate 80% among 310; AID 1526;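 active = activation above a set limit derived from the earlier primary screen, cut at about 12% in these data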
Large screens that a line does not name were inactive (follow-up assays come after a bar, where shown). Sampled rows, rich in hits. Any-hit rate of the full collection: about 1.2%.

Cc1csc(SCC(=O)N2CCCC2)n1	none
CN(C1CCCCC1)S(=O)(=O)c1cccc(C(=O)OCC(=O)NC2CCCc3ccccc32)c1 (stereo not given)	TRPML3 agonist 70 | TRPN1 ag 2 inactive | TRPML3 ag conf 61
O=C(C1CCCC1)N1CCCC(Nc2ccccc2)C1 (stereo not given)	none (no result: zfTRPN1 agonist, TRPML3 agonist)
CN(C)CCN(Cc1ccco1)C(=O)c1oc2ccccc2c1NC(=O)COc1ccccc1	none (no result: zfTRPN1 agonist, TRPML3 agonist)
Cc1c(C)n(CCc2ccccc2)c2ncnc(NCCO)c12	none (no result: zfTRPN1 agonist, TRPML3 agonist)
CCOC(=O)c1sc(=S)n(C)c1NC(=O)c1ccc(C(C)(C)C)cc1	TRPML3 agonist 14 | TRPN1 ag 2 inactive | TRPML3 ag conf inactive
C(=N\n1cnnc1)/c1ccc2c(c1)OCCO2	none
Cc1nc2nc(SCC(=O)c3cccc([N+](=O)[O-])c3)[nH]c2cc1Br	CRFR2-BP antag 67
COc1ccc(-c2csc(N(CCCN(C)C)C(=O)c3ccc(F)cc3)n2)cc1	none (no result: zfTRPN1 agonist, TRPML3 agonist)
Cc1cccc(C(=O)Nc2sc(-c3ccccc3)cc2C(=O)O)c1	CRFR2-BP antag 58
COc1ccc(-c2c[n+]3c4n2CCCCC4=C(c2ccccc2)C3)cc1	CRFR2-BP antag 52
COc1ccc(NC(=O)CSc2ccc3c(c2)OCCO3)cc1	none (no result: zfTRPN1 agonist, TRPML3 agonist)
COc1ccc(/C=N/OCC(=O)N=Nc2c(O)[nH]c3ccc(Br)cc23)cc1	CRFR2-BP antag 55
CSc1nsc(/C=C/Nc2cccc(Cl)c2)c1C#N	TRPML3 agonist 40 | TRPN1 ag 2 inactive | TRPML3 ag conf 14
CC(C)(C)NC(=O)/C(=C/c1ccccc1F)NC(=O)c1ccc([N+](=O)[O-])cc1	CRFR2-BP antag 52
CC(O)CN(CC(C)O)c1ccc2c(c1)Cc1cc([N+](=O)[O-])ccc1-2 (stereo not given)	CRFR2-BP ag 197 (no result: zfTRPN1 agonist, TRPML3 agonist)
O=C1N=c2ccccc2=C1c1sc(=S)n(-c2ccc(O)cc2)c1O	none
Cc1ccc(S(=O)(=O)N(Cc2ccccc2)Cc2ccco2)cc1	TRPML3 agonist 45
COc1ccc(-c2c[n+](CC(=O)c3ccccc3)c3n2CCCCC3)cc1	none
CCOC(=O)Cc1csc(NC(=O)CSc2nnc(-c3ccc(NS(=O)(=O)CC)cc3)o2)n1	none
COc1ccc(NS(=O)(=O)c2ccc(OC)c(N(C)S(=O)(=O)c3ccc(Cl)cc3)c2)cc1	TRPML3 agonist 69 | TRPN1 ag 2 inactive | TRPML3 ag conf 34
COc1cc(C)ccc1S(=O)(=O)N1CCCCCC1	TRPML3 agonist 94 | TRPN1 ag 2 inactive | TRPML3 ag conf 34
COc1ccc(S(=O)(=O)N2CCCCCC2)cc1N(C)S(=O)(=O)c1ccc(C)cc1	TRPML3 agonist 55 | TRPN1 ag 2 inactive | TRPML3 ag conf 49
CCCCn1nnc(NC(=O)COc2cc(C)ccc2C(C)C)n1	none
CCOC(=O)C(C)(C)N(Cc1cccc(C)c1)S(=O)(=O)c1cccc([N+](=O)[O-])c1	TRPML3 agonist 12 | TRPN1 ag 2 inactive | TRPML3 ag conf 36
O=C(OCc1c(-c2ccccc2)ncc2ccccc12)c1ccc(Br)cc1	none (no result: zfTRPN1 agonist, TRPML3 agonist)
Cc1ccc(C(=O)OCC(=O)c2c(N)n(C)c(=O)n(C)c2=O)cc1S(=O)(=O)N1CCOCC1	none (no result: zfTRPN1 agonist, TRPML3 agonist)
CCOc1ccc(S(=O)(=O)N2CCCCC2)c(C)c1C	TRPML3 agonist 84 | TRPN1 ag 2 inactive | TRPML3 ag conf 77
Cc1ccc(C)c(S(=O)(=O)NC(CCC(N)=O)C(=O)O)c1 (stereo not given)	none
CCOC(=O)N1CCC(N2C(=O)c3ccccc3C2Nc2cccnc2)CC1 (stereo not given)	none
CC1=NN(C(=O)c2ccc(Br)cc2)C(O)(C(F)(F)OC(F)(F)F)C1 (stereo not given)	CRFR2-BP antag 50
COC(=O)c1c(NC(=O)COC(=O)[C@@H](NS(=O)(=O)c2ccc(C)cc2)C(C)C)sc2c1CCC2	TRPML3 agonist 29 | TRPN1 ag 2 inactive | TRPML3 ag conf 50
O=C(COc1ccc(Cl)cc1Cl)Nc1ccc(Cl)cn1	none
CC1(C)CN=c2s/c(=C\c3ccc(Cl)cc3)c(=O)n2C1	none
CC1=NN(c2ccccc2C)C(=O)C1	none (no result: zfTRPN1 agonist, TRPML3 agonist)
O=c1c2ccccc2nc(-c2ccccc2Cl)n1O	none
COc1cc2[nH]c(=O)n(C3CCCCC3)c(=O)c2cc1OC	none
CCOC(=O)N1CCN(CC(O)c2ccc3cc[nH]c3c2)CC1 (stereo not given)	CRFR2-BP ag 58
O=C(O)C1=CCNCC1	none (no result: zfTRPN1 agonist, TRPML3 agonist)
Cc1cccc(NC(=S)NCc2ccccn2)c1	none
COc1ccc(S(=O)(=O)N2CCCCCC2)cc1Br	TRPML3 agonist 106 | TRPN1 ag 2 inactive | TRPML3 ag conf 70
O=c1c2cc(Br)ccc2nc(-c2ccc(Cl)cc2)n1O	CRFR2-BP ag 73 (no result: zfTRPN1 agonist, TRPML3 agonist)
CCN(CC)c1ccc(/C=C(/C#N)c2nc3ccc(C)cc3[nH]2)c(OC(C)C)c1	zfTRPN1 agonist 30, CRFR2-BP ag 176, TRPML3 agonist 23
CN1CCS/C1=C/C=C1/SC(=S)N(Cc2ccccc2)C1=O	none
CCOC(=O)N1CCC(N2C(=O)c3ccccc3C2Nc2ccc(S(=O)(=O)N3CCCCC3)cc2)CC1 (stereo not given)	TRPML3 agonist 15 (no result: CRFR2-BP antag, CRFR2-BP ag) | TRPN1 ag 2 inactive | TRPML3 ag conf inactive
CC(=O)Oc1ccc2c(c1)O/C(=C\c1ccncc1)C2=O	CRFR2-BP ag 127
COc1ccccc1N(CC(=O)NCCc1ccccc1)C(=O)CCC(=O)Nc1ccccn1	none (no result: zfTRPN1 agonist, TRPML3 agonist)
O=C1N=c2ccccc2=C1c1sc(=S)n(NC(=O)c2cccc(O)c2)c1O	CRFR2-BP antag 65
COCCNC(=S)N/N=C/c1ccc(-c2ccc([N+](=O)[O-])cc2)o1	CRFR2-BP ag 70
Cc1ccc(NC(=S)NCc2ccccn2)cc1	CRFR2-BP antag 74
Cc1cccc(NC(=S)NNc2ncc(C(F)(F)F)cc2Cl)c1	none
COc1ccc(CNc2oc(COc3ccccc3)nc2C#N)cc1	CRFR2-BP antag 52
Cc1ccc(C2C=C(c3ccccc3)Nc3ncnn32)cc1 (stereo not given)	none (no result: zfTRPN1 agonist, TRPML3 agonist)
COc1ccc(C)cc1S(=O)(=O)N1CCCCCC1	none
O=c1cccccc1NN=C1CCCCCC1	none
O=C(NCCCCCNC(=O)c1ccccn1)c1ccccn1	none
CCCOc1ccc(CCc2n[nH]c(=S)n2-c2ccccc2)cc1	none
Fc1ccc(C2=CC(c3ccc(Br)o3)n3ncnc3N2)cc1 (stereo not given)	CRFR2-BP ag 192
COc1ccc(CCNc2oc(COc3ccccc3)nc2C#N)cc1	none
FC(F)Sc1ccc(NC(=S)NC2CCCC2)cc1	TRPML3 agonist 12 | TRPN1 ag 2 20 | TRPML3 ag conf inactive
